Converted amounts (≈) assume the structure as drawn. One block for each compound: values may come before it. The source made the active and inactive calls. The calls are words filed in the database; no cut-off is given here.
Assays:
Plasmodium falciparum [1] = test: Antiplasmodial activity against Plasmodium falciparum 3D7A infected in red blood cells preincubated for 24 hrs followed by [3H]-hypoxanthine addition measured after 24 hrs by scintillation counting; assay type: functional, cell-based
How it was run: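 Whole-cell growth assay on sensitive P. falciparum strain 3D7A by [3H]hypoxanthine incorporation; two or three independent biological replicates per value.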

Liver = test: Intrinsic clearance in human liver microsomes at 0.5 uM up to 45 mins in presence of NADPH by HPLC-MS/MS analysis; assay type: ADME, microsome; settings: 0.75 h
Plasma [2] = test: Drug level in Swiss CD1 mouse plasma treated with 5-(3-(Pyridin-3-yl)-5-(trifluoromethyl)phenyl)-N-(4-(pyrrolidin-1-ylmethyl)phenyl)-1,3,4-oxadiazol-2-amine at 500 mg/kg, po by HPLC analysis; assay type: ADME, organism-based; settings: in vivo
How it was run: (§1)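 Mice given high oral doses (250/300 and 500 mg/kg); plasma analysed by HPLC for parent compound and breakdown products, expressed as percentage levels.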

Mus musculus [3] = test: Clearance in CD1 mouse at 1 mg/kg, iv measured up to 24 hrs post dose by LC-MS/MS analysis; assay type: ADME, organism-based; settings: mouse, in vivo, 24 h
How it was run: (§2)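 Pharmacokinetics in mouse after a single intravenous dose of 1 mg/kg.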

[4] = Solubility of the compound in fasted state stimulated intestinal fluid at pH 6.5 by HPLC analysis; assay type: physicochemical; settings: fasted state simulated intestinal fluid
How it was run: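 Solubility measured in fasted state simulated intestinal fluid, pH 6.5.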

Plasmodium falciparum [5] = test: Antimalarial activity against Plasmodium falciparum 3D7 0087/N9 infected in po dosed SCID mouse assessed as reduction in parasitemia administered 3 days post infection dosed once a day for four consecutive days measured after 7 days; assay type: functional; settings: 3D7 0087/N9, po
How it was run: (§3)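 SCID mice engrafted with human parasite P. falciparum Pf 3D70087/N9; oral dosing started 3 days after infection, once daily for four consecutive days; parasitemia compared with untreated controls.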

Plasmodium falciparum [6] = test: Antimalarial activity against Plasmodium falciparum 3D7 0087/N9 infected in po dosed mouse assessed as average daily exposure in whole blood required to reduce parasitemia administered 3 days post infection dosed once a day for four consecutive days measured 7 days post dose; assay type: functional, organism-based
[7] = Lipophilicity, log D of compound at pH 7.4 by chromatographic method; assay type: physicochemical; settings: buffer
[8] = Oral bioavailability in CD1 mouse at 10 mg/kg measured up to 24 hrs post dose by LC-MS/MS analysis; assay type: ADME, organism-based; settings: in vivo
How it was run: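 Oral bioavailability in mouse after a single oral dose of 10 mg/kg.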

[9] = Half life in CD1 mouse at 1 mg/kg, iv measured up to 24 hrs post dose by LC-MS/MS analysis; assay type: ADME, organism-based; settings: in vivo; how it was run: as §2
Plasmodium falciparum [10] = test: Antimalarial activity against Plasmodium falciparum 3D7 0087/N9 infected in SCID mouse assessed as reduction in parasitemia at 50 mg/kg, po administered 3 days post infection dosed once a day for four consecutive days measured 2 days; assay type: functional, organism-based; how it was run: as §3
Plasmodium falciparum [11] = test: Ratio of IC50 for chloroquine/pyrimethamine-resistant Plasmodium falciparum Tm90C2A infected in red blood cells to IC50 for wild type Plasmodium falciparum 3D7A infected in red blood cells; assay type: functional
Plasmodium falciparum [12] = test: Ratio of IC50 for chloroquine/atovaquone/cycloguanil-resistant Plasmodium falciparum FCR3 infected in red blood cells to IC50 for wild type Plasmodium falciparum 3D7A infected in red blood cells; assay type: functional
[13] = Volume of distribution at steady state in CD1 mouse at 1 mg/kg, iv measured up to 24 hrs post dose by LC-MS/MS analysis; assay type: ADME, organism-based; settings: in vivo, read-out: Vdss; how it was run: as §2
[14] = Ratio of TC50 for human HepG2 to IC50 for antiplasmodial activity against Plasmodium falciparum 3D7A infected in red blood cells
How it was run: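 Denominator is the asexual P. falciparum 3D7A IC50 from a [3H]hypoxanthine incorporation assay, using two or three independent biological replicates. Numerator is the 50% toxicity value in HepG2 cells, expressed as Tox50/Pf 3D7 IC50.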

[15] = Ratio of IC50 for chloroquine/pyrimethamine-resistant Plasmodium falciparum Dd2 infected in red blood cells to IC50 for wild type Plasmodium falciparum 3D7A infected in red blood cells; assay type: functional
Plasmodium falciparum [16] = test: Antimalarial activity against Plasmodium falciparum 3D7 0087/N9 infected in SCID mouse assessed as reduction in parasitemia at 120 mg/kg, po administered 3 days post infection dosed once a day for four consecutive days relative to control; assay type: functional; design: scale not given: the % may be the effect or the level left; how it was run: as §3
Plasmodium falciparum [17] = test: Ratio of IC50 for pyrimethamine-resistant Plasmodium falciparum TC08 infected in red blood cells to IC50 for wild type Plasmodium falciparum 3D7A infected in red blood cells; assay type: functional
[18] = Ratio of IC50 for Plasmodium falciparum HB3 infected in red blood cells to IC50 for wild type Plasmodium falciparum 3D7A infected in red blood cells; assay type: functional
Plasmodium falciparum [19] = test: Ratio of IC50 for chloroquine/pyrimethamine-resistant Plasmodium falciparum V1/S infected in red blood cells to IC50 for wild type Plasmodium falciparum 3D7A infected in red blood cells; assay type: functional
HepG2 = test: Cytotoxicity against human HepG2 cells at 25 uM; assay type: cell-based; settings: hepg2, 25 µM
How it was run: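 HepG2 cells exposed to compound at 25 μM to assess mammalian cytotoxicity.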

Plasmodium falciparum [20] = test: Ratio of IC50 for chloroquine-resistant Plasmodium falciparum T9/94 infected in red blood cells to IC50 for wild type Plasmodium falciparum 3D7A infected in red blood cells; assay type: functional
Plasmodium falciparum [21] = test: Ratio of IC50 for chloroquine/pyrimethamine/atovaquone-resistant Plasmodium falciparum Tm90C2B infected in red blood cells to IC50 for wild type Plasmodium falciparum 3D7A infected in red blood cells; assay type: functional
Mus musculus [22] = test: Toxicity in Swiss CD1 mouse assessed as effect on in life observation at 300 to 500 mg/kg, po measured up to 24 hrs post dose by Irwin test; assay type: organism-based; settings: in vivo
How it was run: (§4)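 Female Swiss CD-1 mice given oral doses of 300 and 500 mg/kg; in-life observations, body weight evolution, relative organ weight, hematology and clinical chemistry recorded; plasma exposure measured at the highest dose; two independent experiments.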

Mus musculus [23] = test: Toxicity in Swiss CD1 mouse assessed as effect on organ weight at 300 to 500 mg/kg, po measured up to 24 hrs post dose by Irwin test; assay type: organism-based; settings: in vivo; how it was run: as §4
[24] = Ratio of IC50 for chloroquine-resistant Plasmodium falciparum 2B12 infected in red blood cells to IC50 for wild type Plasmodium falciparum […] infected in red blood cells; assay type: functional
Plasma [25] = test: Drug metabolism in Swiss CD1 mouse assessed as 2-([3,4'-Bipyridine]-2'-carbonyl)-N-(4-(pyrrolidin-1-ylmethyl)-phenyl)hydrazinecarboxamide in plasma at 300 to 500 mg/kg, po by HPLC analysis; assay type: ADME, organism-based; settings: in vivo; how it was run: as §1
[26] = Chemical stability of compound in SGF media at pH 1.6 after 24 hrs; assay type: physicochemical; settings: simulated gi fluid, pH 1.6, 24 h
How it was run: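 Stability in simulated gastric fluid at pH 1.6, held at 37 °C for up to 24 h; checked for degradation products.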

Mus musculus [27] = test: Toxicity in Swiss CD1 mouse assessed as effect on body weight evolution at 300 to 500 mg/kg, po measured up to 24 hrs post dose by Irwin test; assay type: organism-based; settings: in vivo; how it was run: as §4
Mus musculus [28] = test: Toxicity in Swiss CD1 mouse assessed as passivity at 500 mg/kg, po measured up to 24 hrs post dose by Irwin test; assay type: organism-based; settings: in vivo
[29] = AUC in Swiss CD1 mouse plasma at 500 mg/kg, po; assay type: ADME, organism-based; how it was run: as §4
Plasma [30] = test: Drug level in Swiss CD1 mouse plasma treated with 5-([3,4'-Bipyridin]-2'-yl)-N-(4-(pyrrolidin-1-ylmethyl)phenyl)-1,3,4-oxadiazol-2-amine at 500 mg/kg, po by HPLC analysis; assay type: ADME, organism-based; settings: in vivo; how it was run: as §1

IC50 (Plasmodium falciparum [1]): 690 nM | intrinsic clearance (Liver): 3.3 mL/min/g
SMILES: FC(F)(F)c1cccc(Nc2nnc(-c3cccc(-c4cccnc4)c3)o2)c1

IC50 (Plasmodium falciparum [1]): 5530 nM | intrinsic clearance (Liver): 3.7 mL/min/g
SMILES: Clc1cccc(Nc2nnc(-c3cccc(-c4cccnc4)c3)o2)c1

Drug metabolism (Plasma [2]): Metabolite_Detected
SMILES: O=C(O)c1cc(-c2cccnc2)cc(C(F)(F)F)c1

IC50 (Plasmodium falciparum [1]): 50 nM | intrinsic clearance (Liver): 2.9 mL/min/g
SMILES: CN1CCc2ccc(Nc3nnc(-c4cc(-c5cccnc5)ccc4F)o3)cc2C1

IC50 (Plasmodium falciparum [1]): 220 nM | intrinsic clearance (Liver): < 0.5 mL/min/g
SMILES: CN1CCc2ccc(Nc3nnc(-c4cc(OC(F)(F)F)cc(-c5cccnc5)c4)o3)cc2C1

IC50 (Plasmodium falciparum [1]): 30 nM
SMILES: CN(C)Cc1ccc(Nc2nnc(-c3cccc(-c4cccnc4)c3)o2)cc1

IC50 (Plasmodium falciparum [1]): 50 nM | intrinsic clearance (Liver): < 0.5 mL/min/g
SMILES: CN1CCc2ccc(Nc3nnc(-c4cc(F)cc(-c5cccnc5)c4)o3)cc2C1

clearance (Mus musculus [3]): 76.9 mL/min/kg | solubility [4]: 57 µg/mL (≈ 130 µM) | IC50 (Plasmodium falciparum [1]): 30 nM | chromatographic logD [7]: 3.2 to 3.3 | bioavailability [8]: 100% | half-life [9]: 17.4 min
SMILES: CN(C)Cc1ccc(Nc2nnc(-c3cc(-c4cccnc4)cc(C(F)(F)F)c3)o2)cc1
ED90 (Plasmodium falciparum [5]): < 20 mg/kg | AUCED90 (Plasmodium falciparum [6]): < 2.5 µg.hr/ml/day | Activity (Plasmodium falciparum [10]): Active

IC50 (Plasmodium falciparum [1]): 1900 nM
SMILES: CN1CCc2ccc(Nc3nnc(-c4cccc(-c5cccnc5)n4)o3)cc2C1

IC50 (Plasmodium falciparum [1]): 30 nM | intrinsic clearance (Liver): 1.45 mL/min/g
SMILES: CN1CCc2ccc(Nc3nnc(-c4cncc(-c5cccnc5)c4)o3)cc2C1

SMILES: CN1CCOc2ccc(Nc3nnc(-c4cccc(-c5cccnc5)c4)o3)cc2C1
Ratio IC50 (Plasmodium falciparum [11]): 1 | Ratio IC50 (Plasmodium falciparum [12]): 1 | Vd [13]: 2.6 L/kg | Ratio [14]: >100 | ED90 (Plasmodium falciparum [5]): > 120 mg/kg | IC50 (Plasmodium falciparum [1]): 70 nM | Ratio IC50 [15]: 1 | Activity (Plasmodium falciparum [16]): 81% | Ratio IC50 (Plasmodium falciparum [17]): 1 | Ratio IC50 [18]: 1 | Ratio IC50 (Plasmodium falciparum [19]): 1 | Activity (HepG2): Non-Toxic | Ratio IC50 (Plasmodium falciparum [20]): 1 | intrinsic clearance (Liver): 13.7 mL/min/g | bioavailability [8]: 26.6% | Ratio IC50 (Plasmodium falciparum [21]): 1

IC50 (Plasmodium falciparum [1]): 100 nM | intrinsic clearance (Liver): 1.8 mL/min/g
SMILES: CN1CCc2ccc(Nc3nnc(-c4cccc(-c5cccnc5)c4)o3)cc2C1

SMILES: c1cncc(-c2ccnc(-c3nnc(Nc4ccc(CN5CCCC5)cc4)o3)c2)c1
solubility [4]: > 1000 µg/mL | Ratio [14]: >1000 | ED90 (Plasmodium falciparum [5]): 12.4 mg/kg | IC50 (Plasmodium falciparum [1]): 20 nM | Ratio IC50 [15]: 1 | Activity (Mus musculus [22]): Non-Toxic | Activity (Mus musculus [23]): Non-Toxic | Ratio IC50 [24]: 1 | Ratio IC50 (Plasmodium falciparum [19]): 1 | Drug metabolism (Plasma [25]): Metabolite_Detected | Stability [26]: Stable | Activity (Mus musculus [27]): Non-Toxic | chromatographic logD [7]: 1.3 | Activity (Mus musculus [28]): Toxic | Ratio IC50 (Plasmodium falciparum [21]): 1 | AUC [29]: 68900 ng·h/mL

Drug metabolism (Plasma [30]): Metabolite_Detected
SMILES: O=C(NNC(=O)c1cc(-c2cccnc2)ccn1)Nc1ccc(CN2CCCC2)cc1

Source: ChEMBL document CHEMBL4017499, “The Discovery of Novel Antimalarial Aminoxadiazoles as a Promising Nonendoperoxide Scaffold” (J Med Chem, 2017)
